In ChEMBL document CHEMBL3992503, “Developing piperlongumine-directed glutathione S-transferase inhibitors by an electrophilicity-based strategy” (Eur J Med Chem, 2017):
pIC50, pKi: −log10 of the molar value. Activity calls are given as the source filed them. The calls are words filed in the database; no cut-off is given here.

Columns and labels:
Equus caballus = organism: Equus caballus; test: Inhibition of equine liver GST assessed as decrease in conjugation of CDNB to GSH at 100 uM preincubated with GSH for 30 mins followed by CDNB addition measured for 3 mins relative to control
Method in brief: (§1)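 CDNB–GSH conjugation by equine liver GST in 100 mM potassium phosphate pH 6.5 with 1 mM GSH. Enzyme and inhibitor preincubated 30 min at 37 °C. Reaction started with 1 mM CDNB (final) and followed at 340 nm for 3 min at 25 °C. Single-point inhibition at 100 (unit unclear); IC50 from sigmoidal fit of inhibition versus concentration.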

[1] = Electrophilicity of the compound assessed as second-oder rate constant for reaction with cysteamine under pseudo-first-oder condition at 40 uM by spectrophotometric method
Method in brief: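 Compound fixed at 40 (unit unclear) with cysteamine 0.67–9 mM in 100 mM Tris-HCl pH 7.4 containing 2 mM EDTA–ethanol (v/v 2/1), 25 °C, pseudo-first-order conditions. Decay of compound followed spectrophotometrically at its absorbance maximum; second-order constant k2 derived from these runs.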

[2] = Inhibition of equine liver GST assessed as decrease in conjugation of CDNB to GSH preincubated with GSH for 30 mins followed by CDNB addition measured for 3 mins; design: species or system Equus caballus; method in brief: as §1
[3] = Competitive inhibition of equine liver GST using varying levels of substrate GSH and fixed CDNB concentration preincubated with GSH for 30 mins followed by CDNB addition measured for 3 mins by Lineweaver-Burk plot analysis; design: species or system Equus caballus
Method in brief: (§2)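 Equine liver GST in 100 mM potassium phosphate pH 6.5 with inhibitor at 0, 12.5, 25 or 50 (unit unclear). Varied substrate at 0.1–1 mM, other substrate fixed at 1 mM: GSH varied for line 1, CDNB for line 10. Preincubated 30 min at 37 °C, started with CDNB, A340 read for 3 min at 25 °C. Mean of triplicates on Lineweaver-Burk plots; Ki from intercept (CDNB) or slope (GSH) replots.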

[4] = Noncompetitive inhibition of equine liver GST using fixed GSH substrate concentration and varying levels of CDNB preincubated with GSH for 30 mins followed by CDNB addition measured for 3 mins by Lineweaver-Burk plot analysis; design: species or system Equus caballus; method in brief: as §2
[5] = target: T1, Glutathione S-transferase Mu 1 (Homo sapiens) (UniProt P09488); test: Inhibition of GSTM1 in human A549 cells assessed as potentiation of cisplatin-induced cytotoxicity by measuring combination index at 5 uM preincubated for 2 hrs followed by cisplatin addition measured after 48 hrs by MTT assay; type: cell-based
T1 sequence (whole entry): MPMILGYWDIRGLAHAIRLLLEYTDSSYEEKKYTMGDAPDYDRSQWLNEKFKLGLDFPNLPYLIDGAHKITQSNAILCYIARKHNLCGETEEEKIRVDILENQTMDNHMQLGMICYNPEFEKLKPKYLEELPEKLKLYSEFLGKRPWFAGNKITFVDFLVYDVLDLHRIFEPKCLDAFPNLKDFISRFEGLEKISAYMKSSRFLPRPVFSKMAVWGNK

A549 [6] = test: Inhibition of GST in human A549 cells at 25 uM after 1.5 hrs in presence of DTT by DNs-CV probe based fluorescence microscopic method
[7] = target: T1, Glutathione S-transferase Mu 1 (Homo sapiens); test: Inhibition of GSTM1 in human A549 cells assessed as potentiation of cisplatin-induced cytotoxicity at 5 uM preincubated for 2 hrs followed by cisplatin addition measured after 48 hrs in presence of DTT by MTT assay; type: cell-based
Method in brief: (§3)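 A549 cells seeded at 3 × 10⁴ cells/mL and cultured 24 h. For line 6, DTT pretreatment (250, unit unclear) for 1 h. Compound added for 2 h, then cisplatin at 2.5, 5, 10 and 20 (unit unclear) for 48 h. MTT for 4 h at 37 °C in the dark, DMSO solubilisation, OD read at 570 nm.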

A549 [8] = test: Inhibition of GST in human A549 cells at 25 uM after 1.5 hrs by DNs-CV probe based fluorescence microscopic method
[9] = target: T1, Glutathione S-transferase Mu 1 (Homo sapiens); test: Inhibition of GSTM1 in human A549 cells assessed as potentiation of cisplatin-induced cytotoxicity at 5 uM preincubated for 2 hrs followed by cisplatin addition measured after 48 hrs by MTT assay; type: cell-based; method in brief: as §3

| SMILES | inhibition (Equus caballus) [%] | pIC50 [2] | pKi [3] | pKi [4] | K [1] [M⁻¹ s⁻¹] | CI [5] | inhibition (A549 [6]) | inhibition [7] | inhibition (A549 [8]) | inhibition [9] |
| --- | --- | --- | --- | --- | --- | --- | --- | --- | --- | --- |
| COc1cc(/C=C/C(=O)N2CCC=C(Cl)C2=O)cc(OC)c1OC | 30.8 | < 4.00 | – | – | 0.99 | – | – | – | – | – |
| COc1cc(/C=C/C(=O)N2CCC=CC2=O)cc(OC)c1OC [PIPLARTINE] | 30.7 | < 4.00 | – | – | 0.46 | – | – | – | inactive | – |
| COc1cc(/C=C/C(=O)C2CCC=CC2=O)cc(OC)c1OC (stereo not drawn) | 50.5 | < 4.00 | – | – | 1.15 | – | – | – | – | – |
| O=C1C=CCCN1C(=O)/C=C/c1ccccc1C(F)(F)F | 31.5 | < 4.00 | – | – | 0.39 | – | – | – | – | – |
| COc1cc(CCC(=O)N2CCCCC2=O)cc(OC)c1OC [TETRAHYDROPIPLARTINE] | 0 | < 4.00 | – | – | – | – | – | – | – | – |

The next lines start with results.

| inhibition (Equus caballus) [%] | pIC50 [2] | pKi [3] | pKi [4] | SMILES | K [1] [M⁻¹ s⁻¹] | CI [5] | inhibition (A549 [6]) | inhibition [7] | inhibition (A549 [8]) | inhibition [9] |
| --- | --- | --- | --- | --- | --- | --- | --- | --- | --- | --- |
| 15.4 | < 4.00 | – | – | COc1cc(/C=C/C(=O)N2CCCCC2=O)cc(OC)c1OC | 0.35 | – | – | – | – | – |
| 74.7 | 5.25 | 5.11 | 4.61 | O=C(/C=C/c1ccc(C(F)(F)F)cc1)N1CCC=C(Cl)C1=O | 2.64 | < 1 | inactive | inactive | Active | Active |
| 8.2 | < 4.00 | – | – | C/C=C/C(=O)N1CCC=CC1=O | 1.21 | – | – | – | – | – |
| 55.5 | 4.38 | – | – | O=C1C=CCCN1C(=O)/C=C/c1ccc(C(F)(F)F)cc1 | 1.35 | – | – | – | – | – |
| 40.3 | < 4.00 | – | – | O=C(/C=C/c1ccccc1C(F)(F)F)N1CCC=C(Cl)C1=O | 0.67 | – | – | – | – | – |
| 53 | 4.30 | – | – | O=C1C=CCCN1C(=O)/C=C/c1cccc(C(F)(F)F)c1 | 1.13 | – | – | – | – | – |
| 71 | 4.98 | – | – | O=C(/C=C/c1cccc(C(F)(F)F)c1)N1CCC=C(Cl)C1=O | 2.53 | – | – | – | – | – |
